Source: article PMC2669732 (Journal of Medicinal Chemistry, 2009)
Where two headings read alike, the source gives them in different places.

Legend:
EcIspF = molecular target: T1, EcIspF (Escherichia coli, UniProt P62617); experiment: SPR binding assay with immobilized EcIspF; settings: for ΔG: ΔG = −RT ln Kd; for fold weaker binding than CMP: SPR KD comparison
T1 sequence (P62617 1-159): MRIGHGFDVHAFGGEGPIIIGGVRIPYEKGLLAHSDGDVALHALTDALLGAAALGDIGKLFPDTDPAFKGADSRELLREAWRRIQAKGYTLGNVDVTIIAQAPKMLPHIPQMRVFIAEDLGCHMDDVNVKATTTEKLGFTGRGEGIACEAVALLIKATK
Method in brief: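 E. coli IspF expressed in BL21(DE3), >95% pure, amine-coupled to CM5 chip (diluted to ~100 μg/mL final in 10 mM acetate pH 5.5) to 4500–5500 RU. Ligand series 0.1 μM–10 mM run at 10 °C, 30 μL/min, in 50 mM sodium phosphate pH 7, 2 mM MgCl2, 0.005% P20. Each injection in triplicate with 40 min buffer regeneration. Blank-subtracted steady-state RU fit to 1:1 Langmuir model.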

E. coli LpxC = settings: cited from earlier work
LpxC = settings: cited from earlier work
[1] = Δg = ΔG/N, N = number of non-hydrogen atoms, Table 5

Compound | ligand efficiency (Δg) (EcIspF) [kJ·mol^−1/non-H atom] | ΔG (EcIspF) [kJ/mol] | ligand efficiency (Δg) (EcIspF; [1]) [kJ·mol^−1/non-H atom] | also measured
Nc1ccn([C@@H]2O[C@H](COP(=O)(O)O)[C@@H](O)[C@H]2O)c(=O)n1 [CMP] | −0.79 | -16.49 | −0.79 | –
Nc1ccn([C@H]2O[C@@H](CO)[C@H]3OP(=O)(O)O[C@H]32)c(=O)n1 (mixture of isomers) [Compound 6] | – | – | – | fold weaker binding than CMP (EcIspF): about 20 fold
O=C(O)C1COC(c2ccccc2)=N1 (stereo not shown) [4,5 dihydro-2-phenyloxazole-4-carboxylic acid] | – | – | – | IC50 (E. coli LpxC): > 400 µM
UDP-3-acyl-GlcNAc | – | – | – | Km (LpxC; natural substrate of LpxC): 2.1 µM
Nc1ccn(CC(CO)OCP(=O)(O)O)c(=O)n1.O.O (stereo in doubt) [CDV, [(2R)-1-(4-amino-2-oxo-pyrimidin-1-yl)-3-hydroxy-propan-2-yl] oxymethylphosphonic acid] | – | -7.57 | −0.42 | –
Nc1ccn([C@@H]2O[C@H](COP(=O)(O)O)[C@@H](O)[C@@H]2O)c(=O)n1 [AraCMP] | – | -9.34 | −0.44 | fold weaker binding than CMP (EcIspF): 20 fold
CC(=O)N[C@H]1[C@@H](OP(=O)(O)OP(=O)(O)OC[C@H]2O[C@@H](n3ccc(=O)[nH]c3=O)[C@H](O)[C@@H]2O)O[C@H](CO)[C@@H](O)[C@@H]1O [UDP-GlcNAc] | – | – | – | Km (LpxC; substrate of LpxC): > 20000 µM

More lines, main results first:

ligand efficiency (Δg) (EcIspF) [kJ·mol^−1/non-H atom] | ΔG (EcIspF) [kJ/mol] | ligand efficiency (Δg) (EcIspF; [1]) [kJ·mol^−1/non-H atom] | Compound | also measured
−0.81 | -14.60 | −0.81 | Nc1nc(=O)n([C@@H]2O[C@H](CO)[C@@H](O)[C@H]2O)cc1F [FLUC] | –
– | -16.44 | −0.82 | Nc1ccn([C@@H]2O[C@@H]3COP(=O)(O)O[C@H]3[C@H]2O)c(=O)n1 [Compound 7] | –
−2.04 | – | −2.04 | N[C@@H](Cc1c[nH]c2ccccc12)C(=O)NO [Compound 13, 2-amino-N-hydroxy-3-(1H-indol-3-yl)-propionimidic acid] | –
